UBC13 polyUb = UBC13 polyubiquitin chain formation inhibitors, primary screen, biochemical, TR-FRET, uHTS. AID 485273, 2010. Ubiquitin-conjugating enzyme E2 N (Homo sapiens), P61088. inhibition, % at 20 µM. 0.47% of 330,000 active; in the data active means inhibition above about 45%, passing the limit was not always enough
Target sequence (P61088 whole entry, looked up): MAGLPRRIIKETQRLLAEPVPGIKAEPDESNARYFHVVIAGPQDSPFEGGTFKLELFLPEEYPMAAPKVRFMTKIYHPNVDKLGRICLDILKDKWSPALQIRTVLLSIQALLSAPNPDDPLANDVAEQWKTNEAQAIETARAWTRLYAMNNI
Fh CTSL1 inh = Fasciola hepatica cathepsin L1 inhibitors, primary screen, counter-screen for PFM18AAP inhibitor project, biochemical, QFRET, fluorogenic peptide substrate; inhibition, % at 5.96 µM; AID 1906, 2009; 0.49% of 300,000 active; recombinant F. hepatica cathepsin L1, Z-Leu-Arg-MCA fluorescence;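 active means inhibition above the mean of all tested compounds plus 3 SD, set per screening campaign, cut at about 17% in these data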;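 further: 0% = plate median of test compound wells and 100% = 1 µM Z-Phe-Ala-diazomethylketone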
PP1 counter = PP1-alpha phosphatase inhibitors, primary screen, counter-screen for PP5 inhibitor project, biochemical, fluorescence, OMFP substrate, single point | inhibition, % at 6.7 µM | 0.9% of 320,000 active | purified PP1alpha | Serine/threonine-protein phosphatase PP1-alpha catalytic subunit (Homo sapiens), P62136;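 active means inhibition above the mean inhibition of all tested compounds plus 3 SD, computed separately for each screening campaign, cut at about 15% in these data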
UCH37 DUB inh = inhibitors of human UCH37 deubiquitinase, primary screen, biochemical, Ub-AMC cleavage, fluorescence; inhibition, % (test concentration not listed); AID 588478, 2011; purified proteasome/UCH37; 0.33% of 330,000 active; Ubiquitin carboxyl-terminal hydrolase isozyme L5 (Homo sapiens), Q9Y5K5;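 active means mean inhibition over replicate wells above about 20%, limit read from the data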;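 further: 0% = compound-free wells with enzyme and 100% = wells lacking proteasome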
Target sequence (Q9Y5K5 whole entry, looked up): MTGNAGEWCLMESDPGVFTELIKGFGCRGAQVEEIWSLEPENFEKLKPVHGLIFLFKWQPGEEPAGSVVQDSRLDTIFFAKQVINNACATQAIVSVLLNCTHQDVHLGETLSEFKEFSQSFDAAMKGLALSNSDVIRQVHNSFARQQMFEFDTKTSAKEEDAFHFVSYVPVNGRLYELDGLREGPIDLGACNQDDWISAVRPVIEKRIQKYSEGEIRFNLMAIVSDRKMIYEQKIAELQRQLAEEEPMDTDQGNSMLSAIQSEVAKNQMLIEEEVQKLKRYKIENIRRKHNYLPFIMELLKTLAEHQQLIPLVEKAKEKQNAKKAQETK
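Schedule: 30 min plus 25 min, room temperature / Material: human UCH37 within purified proteasomes / Technique: AMC fluorescence intensity at 355/460 nm / Buffer or medium: pH 7.4 Tris-HCl (50 mM) with ovalbumin, ATP-MgCl2, DTT / Controls: wells without proteasome as full block, compound-free enzyme plus substrate as uninhibited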
PP5 primary = PP5 phosphatase inhibitors, primary screen, biochemical, fluorescence | 0.18% of 320,000 active | AID 1987, 2009 | inhibition, % at 6.7 µM | Serine/threonine-protein phosphatase 5 (Homo sapiens), P53041 | purified PP5c, OMFP substrate fluorescence;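 active means inhibition above the campaign's mean inhibition across all tested compounds plus 3 SD, cut at about 9.5% in these data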;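 further: 0% = DMSO only and 100% = 100 µM cantharidin control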
PREPL inh = PREPL enzyme inhibitors, primary screen, biochemical, fluorescence polarization; recombinant PREPL, fluorescence polarization activity-based probe; 0.68% of 320,000 active; inhibition, % at 5.96 µM; in the data active means inhibition above about 43%;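 further: 0% = enzyme with DMSO and 100% = wells lacking enzyme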
PP1 confirm = PP1 phosphatase inhibitors, confirmation, biochemical, fluorescence, OMFP substrate, triplicate | shares compounds with PP1 counter | 52% of 1,900 active | inhibition, % at 6.7 µM | purified PP1alpha;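 active means mean PP1 inhibition above a set limit taken from the earlier primary screen, cut at about 15% in these data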
PP5 counter = PP5 phosphatase inhibition by PP1 hits, confirmation, counter-screen for PP1 inhibitor project, biochemical, fluorescence, triplicate | shares compounds with PP1 counter | purified PP5c, OMFP fluorescence | inhibition, % at 6.7 µM | 4% of 1,900 active;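 active means mean PP5 inhibition over triplicate wells above about 9.5% taken from the earlier PP1 screen, limit read from the data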
* = called active by the depositor; nt = no result shown. Rows were chosen to be rich in hits. Some 2.3% of all compounds tested hit in one or more screens of this group.

SMILES	UBC13 polyUb	Fh CTSL1 inh	PP1 counter	UCH37 DUB inh	PP5 primary	PREPL inh	PP1 confirm	PP5 counter
CCCCCCc1cc2cc(-c3nnc(-c4ccccc4OC)o3)c(=O)oc2cc1O	-28.9	4.5	20.2*	nt	-4.5	11.4	1.7	-13.0
CCOC(=O)c1ccc(NC(=O)c2nc[nH]c2C(=O)N[C@@H](CC(C)C)C(=O)OC(C)(C)C)cc1	-5.7	6.8	7.4	-0.3	8.1	-12.3	nt	nt
Cc1c(Cl)cccc1NS(=O)(=O)c1ccc2c(c1)C1C=CCC1C(c1ccc(C(=O)O)cc1)N2 (stereo not drawn)	-30.0	-2.5	24.6*	-1.2	0.8	25.3	18.4*	1.0
Cc1nn(Cc2ccc(Cl)cc2Cl)c(C)c1NC(=O)C1C2CCC(O2)C1C(=O)O (stereo not drawn)	-8.0	0.5	31.8*	2.9	46.0*	4.8	12.3	22.5*
FC(F)(F)c1cc(CCN2C(=S)NC[C@@H]2Cc2ccccc2)cc(C(F)(F)F)c1	10.3	3.3	1.4	1.5	4.1	-3.7	nt	nt
COC(=O)c1cc(C(=O)c2ccc(Cl)cc2)n2c(=O)c(=CN(C)C)sc12	nt	nt	nt	-13.0	nt	nt	nt	nt
CCCOc1cccc(C2C(C(=O)c3ccc(C)o3)=C(O)C(=O)N2c2nc(C)c(C(C)=O)s2)c1 (stereo not drawn)	-6.6	7.1	24.9*	-1.8	1.7	1.8	32.0*	2.6
O=C(c1ccccc1)N1CCN(C(=O)c2nn3c(C(F)(F)F)cc(-c4ccco4)nc3c2Br)CC1	-18.4	-2.3	19.4*	nt	-1.5	10.7	-3.0	-2.8
CCCCC(=O)NC(c1ccccc1)c1ccc2cccnc2c1O (stereo not drawn)	-25.6	0.9	21.3*	nt	1.8	0.2	12.9	-5.2
CC1(C)Cc2[nH]c3ccccc3c2C(C)(C)N1	9.4	-4.2	0.5	-2.2	0.6	8.8	nt	nt
CC(=NNC(=O)CNC(=O)Cc1ccccc1)c1ccco1	nt	nt	nt	3.9	nt	nt	nt	nt
O=C(NN1CCOCC1)c1ccc(F)cc1	8.6	-1.3	20.2*	4.8	0.5	3.6	-5.6	-5.9
Cc1occc1-c1nnc(SCC(=O)c2c[nH]c3ccccc23)n1C	2.5	0.2	-1.6	0.1	2.9	21.1	nt	nt
NNC(=O)c1ccc(COc2ccc3ccccc3c2)cc1	0.0	-4.1	21.5*	0.7	-1.7	-14.1	9.2	-2.3
CCCOc1ccc(C2C(C(=O)c3cc4ccccc4o3)=C(O)C(=O)N2c2cc(C)on2)cc1 (stereo not drawn)	-4.7	3.8	27.4*	nt	0.7	8.0	34.4*	1.5
O=C(NCCC1CCCCN1S(=O)(=O)c1ccc(Cl)cc1)C(=O)NCc1ccncc1 (stereo not drawn)	-7.2	5.5	30.7*	2.9	2.1	5.7	-2.5	0.9
O=C(O)C1C2CCC(O2)C1C(=O)NCc1ccc(Cl)cc1 (stereo not drawn)	8.8	0.9	32.2*	-1.0	48.5*	-2.9	16.7*	31.6*
Nc1nc(Nc2ccccc2)nc(NCc2ccco2)c1[N+](=O)[O-]	-1.6	2.6	4.6	7.2	4.6	-14.5	nt	nt
CC(=NNC(=O)c1ccco1)c1cc(Cl)sc1Cl	nt	nt	nt	6.3	nt	nt	nt	nt
O=[N+]([O-])c1cccc(-c2ccc(C=NNC(=S)NCc3ccco3)o2)c1	nt	nt	nt	5.6	nt	nt	nt	nt
CCc1cc(=O)[nH]c(SCC(=O)NCc2ccc3c(c2)OCO3)n1	-1.8	3.1	-3.5	5.6	0.3	-7.2	nt	nt
Cc1ccc(F)cc1NC(=O)C1C2CCC(O2)C1C(=O)O (stereo not drawn)	-5.8	0.6	55.2*	-0.2	63.5*	25.7	20.4*	25.9*
COc1ccc(C=NNC(N)=S)cc1OC(=O)c1ccccc1	nt	nt	nt	4.2	nt	nt	nt	nt
COC(=O)c1ccc(/C=C/c2ccc3cccc(OC(C)=O)c3n2)cc1	-18.1	4.6	20.3*	-2.3	0.8	11.1	20.9*	-3.6
Cc1ccc(-n2nc(-c3ccco3)cc2C(=O)O)cc1	9.6	4.7	19.8*	-1.5	-2.3	-11.2	16.9*	-9.7
SMILES	UBC13 polyUb	Fh CTSL1 inh	PP1 counter	UCH37 DUB inh	PP5 primary	PREPL inh	PP1 confirm	PP5 counter
CC(=O)N1CCN(CC(=O)Nc2ccccc2Sc2ccc(Cl)cc2)CC1	23.4	5.2	3.2	4.6	1.8	6.6	nt	nt
Nc1nc(-c2ccccc2)c(N=Nc2cccc3ccccc23)s1	-80.6	-3.1	3.0	8.1	5.8	15.3	nt	nt
c1ccc(CNc2nc(-c3ccccc3)nc3ccccc23)cc1	11.3	0.6	8.0	1.8	4.7	-7.6	nt	nt
COc1ccc([N+](=O)[O-])cc1NC(=O)c1ccc(Br)s1	-8.1	17.7*	17.7*	-0.2	-0.4	-8.2	21.1*	-6.2
O=S(=O)(NCCC1=CCCCC1)c1ccc(Br)cc1	10.6	-0.6	-0.7	2.2	2.1	-15.1	nt	nt
Cc1cccc(NC(=S)NCc2ccc3c(c2)cc(C)n3C)c1C	10.2	6.3	17.9*	0.1	3.4	22.5	3.0	-0.8
COc1ccc(NC(=O)C2(c3ccc(NC(=O)c4ccc(OC(C)=O)cc4)cc3)CCCC2)cc1	-1.7	-0.1	17.6*	-8.4	0.0	1.5	23.6*	-6.8
O=C(Nc1nnc(-c2ccccn2)o1)c1cccc(Cl)c1	-27.3	6.8	24.6*	3.8	-2.3	9.8	4.8	-3.3
CCOc1ccc(C=Nn2c(COc3ccccc3)n[nH]c2=S)cc1OC	nt	nt	nt	5.7	nt	nt	nt	nt
CCN(CC)S(=O)(=O)c1cccc(C(=O)N/N=C/c2ccc(O)c(O)c2O)c1	nt	-2.5	20.1*	nt	2.9	10.3	32.9*	-5.9
Cc1ccc(S(=O)(=O)NN=Cc2cc([N+](=O)[O-])ccc2O)cc1[N+](=O)[O-]	nt	nt	nt	2.7	nt	nt	nt	nt
CCC[C@@H](CNC)NC[C@H](Cc1ccccc1)NCCCCc1ccccc1	36.5	3.4	2.4	-0.3	1.8	17.8	nt	nt
Cc1ccc(S(=O)(=O)N2[C@@H](c3ccc(C(C)(C)C)cc3)C(C(=O)O)=CC[C@H]2c2ccc(Cl)cc2)cc1	-27.7	nt	nt	15.2	nt	2.0	nt	nt
Cc1ccc(-n2c(C)cc(=O)cc2C)c(C)c1	-1.3	-1.8	-0.2	1.8	0.5	36.8	nt	nt
O=C(O)c1cc(-c2ccccc2)n(-c2ccccc2)n1	-3.5	-8.2	24.2*	4.9	0.7	9.8	28.1*	-2.8
CCOc1cccc(-c2nn(-c3ccccc3)cc2/C=C(/C#N)C(=O)NCCCn2ccnc2)c1	14.2	4.4	25.8*	-5.3	3.5	-10.4	17.0*	4.4
COc1ccc(Cl)cc1S(=O)(=O)N1CCC(C(=O)NCCC2=CCCCC2)CC1	-1.8	-0.3	-1.3	1.7	1.4	24.6	nt	nt
CCN(CCO)c1nc(SC)nc2c1sc1nc(-c3ccco3)c3c(c12)CCC3	28.7	17.5*	18.5*	nt	1.6	-2.4	27.7*	-0.5
CCOc1ccc(C(=O)NCCCN2CCOCC2)cc1OCC	5.6	-1.5	-0.5	0.8	1.5	0.1	nt	nt
O=C(O)C1C2CCC(O2)C1C(=O)Nc1cccc(Cl)c1 (stereo not drawn)	4.4	-1.4	70.5*	3.6	69.3*	-5.8	16.6*	25.3*

Screening results: PubChem BioAssay, several laboratories
